Converted amounts (≈) assume the structure as drawn.
How the values were obtained:
[1] = target: Signal peptidase I (Escherichia coli K-12, UniProt P00803); test: Binding affinity to Escherichia coli type-1 signal peptidase lepB using decanoyl-LSSPAYNO2A-ADKabzPD and decanyol-LTPTAYNO2A-ASKKabzDD as substrate by fluorescence assay
[2] = test system: Escherichia coli; test: Antibacterial activity against Escherichia coli MG1655 harboring lepB (P84L) mutation assessed as growth inhibition after 22 hrs by broth microdilution method; assay type: functional; details: K-12 substr. MG1655, 22 h
Outline: (§1)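 MIC by broth microdilution against wild-type S. epidermidis RP62A, MSSA 8325, MRSA USA300 and E. coli MG1655. Also tested: S. aureus 8325 and E. coli MG1655 mutants made sensitive by mutating the resistance-conferring SPase Pro residue, an lptD hyperpermeable E. coli (outer membrane permeable to large molecules), and an E. coli combining lptD with SPase sensitization.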

[3] = test system: Staphylococcus aureus; test: Antibacterial activity against Staphylococcus aureus 8325 harboring spsB (P29S) mutation assessed as growth inhibition after 22 hrs by broth microdilution method; assay type: functional; details: NCTC 8325, 22 h; outline: as §1
[4] = test system: Escherichia coli; test: Antibacterial activity against Escherichia coli MG1655 harboring lptD mutation assessed as growth inhibition after 22 hrs by broth microdilution method; assay type: functional; details: K-12 substr. MG1655, 22 h; outline: as §1
[5] = target: T1, Signal peptidase IB (Staphylococcus aureus, UniProt P0A070); test: Binding affinity to Staphylococcus aureus type-1 signal peptidase using decanoyl-LSSPAYNO2A-ADKabzPD and decanyol-LTPTAYNO2A-ASKKabzDD as substrate by fluorescence assay
T1 sequence (P0A070 whole entry): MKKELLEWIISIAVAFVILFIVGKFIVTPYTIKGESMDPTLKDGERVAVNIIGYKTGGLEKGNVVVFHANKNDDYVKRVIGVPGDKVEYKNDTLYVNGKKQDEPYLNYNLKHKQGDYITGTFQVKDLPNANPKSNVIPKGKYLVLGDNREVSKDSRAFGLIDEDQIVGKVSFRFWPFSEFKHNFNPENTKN

[6] = test system: Staphylococcus epidermidis; test: Antibacterial activity against wild type Staphylococcus epidermidis RP62A assessed as growth inhibition after 22 hrs by broth microdilution method; assay type: functional; outline: as §1
[7] = test system: Escherichia coli; test: Antibacterial activity against Escherichia coli MG1655 harboring lptD lepB (P84L) mutation assessed as growth inhibition after 22 hrs by broth microdilution method; assay type: functional; details: K-12 substr. MG1655, 22 h; outline: as §1
[8] = test system: Staphylococcus aureus; test: Antibacterial activity against wild type methicillin-sensitive Staphylococcus aureus 8325 assessed as growth inhibition after 22 hrs by broth microdilution method; assay type: functional; details: NCTC 8325, 22 h; outline: as §1
[9] = test system: Staphylococcus aureus; test: Antibacterial activity against wild type methicillin-resistant Staphylococcus aureus USA300 assessed as growth inhibition after 22 hrs by broth microdilution method; assay type: functional; details: USA300, 22 h; outline: as §1
[10] = test system: Escherichia coli; test: Antibacterial activity against wild type Escherichia coli MG1655 assessed as growth inhibition after 22 hrs by broth microdilution method; assay type: functional; details: K-12 substr. MG1655, 22 h; outline: as §1

CCCCCCCCCCCCCCCC(=O)N(C)[C@H](CO)C(=O)N[C@H](C)C(=O)NCC(=O)N(C)[C@@H]1C(=O)N[C@@H](C)C(=O)N[C@H](C(=O)O)Cc2ccc(O)c(c2)-c2cc1ccc2OCCO
IC50 [1]: 75.7 nM
MIC [2]: 1 µg/mL (≈ 1.08 µM)
MIC [3]: 8 µg/mL (≈ 8.65 µM)
MIC [4]: 16 µg/mL (≈ 17.3 µM)
IC50 [5]: 4220 nM
MIC [6]: 1 µg/mL (≈ 1.08 µM)
MIC [7]: 0.02 µg/mL (≈ 0.0216 µM)
MIC [8]: > 64 µg/mL
MIC [9]: > 64 µg/mL
MIC [10]: > 64 µg/mL

CCCCCCCCCCCCCCCC(=O)N(C)[C@H](CO)C(=O)N[C@H](C)C(=O)NCC(=O)N(C)[C@@H]1C(=O)N[C@@H](C)C(=O)N[C@H](CC(=O)NCC=O)Cc2ccc(O)c(c2)-c2cc1ccc2O
IC50 [1]: 1010 nM
MIC [2]: > 64 µg/mL
MIC [3]: > 64 µg/mL
MIC [4]: > 64 µg/mL
IC50 [5]: > 21400 nM
MIC [6]: 32 µg/mL (≈ 34.2 µM)
MIC [7]: 2 µg/mL (≈ 2.14 µM)
MIC [8]: > 64 µg/mL
MIC [9]: > 64 µg/mL
MIC [10]: > 64 µg/mL

CCCCCCCCCCCCCCCC(=O)N(C)[C@H](CO)C(=O)N[C@H](C)C(=O)NCC(=O)N(C)[C@@H]1C(=O)N[C@@H](C)C(=O)N[C@H](C(=O)O)Cc2ccc(O)c(c2)-c2cc1ccc2OP(=O)(O)O
IC50 [1]: 146 nM
MIC [2]: 1 µg/mL (≈ 1.04 µM)
MIC [3]: > 64 µg/mL
MIC [4]: 32 µg/mL (≈ 33.3 µM)
IC50 [5]: 1980 nM
MIC [6]: 0.3 µg/mL (≈ 0.312 µM)
MIC [7]: 0.03 µg/mL (≈ 0.0312 µM)
MIC [8]: > 64 µg/mL
MIC [9]: > 64 µg/mL
MIC [10]: > 64 µg/mL

CCCCCCCCCCCCCCCC(=O)N(C)[C@H](CO)C(=O)N[C@H](C)C(=O)NCC(=O)N(C)[C@@H]1C(=O)N[C@@H](C)C(=O)N[C@H](C(=O)NCC=O)Cc2ccc(O)c(c2)-c2cc1ccc2OP(=O)(OCc1ccccc1)OCc1ccccc1
IC50 [1]: 195 nM
MIC [2]: 16 µg/mL (≈ 13.5 µM)
MIC [3]: 32 µg/mL (≈ 27.1 µM)
MIC [4]: 64 µg/mL (≈ 54.1 µM)
IC50 [5]: 152 nM
MIC [6]: 1 µg/mL (≈ 0.846 µM)
MIC [7]: 0.3 µg/mL (≈ 0.254 µM)
MIC [8]: > 64 µg/mL
MIC [9]: > 64 µg/mL
MIC [10]: > 64 µg/mL

CCCCCCCCCCCCCCCC(=O)N(C)[C@H](CO)C(=O)N[C@H](C)C(=O)NCC(=O)N(C)[C@@H]1C(=O)N[C@@H](C)C(=O)N[C@H](C(=O)O)Cc2ccc(O)c(c2)-c2cc1ccc2OCCN
IC50 [1]: 55.2 nM
MIC [2]: 0.5 µg/mL (≈ 0.541 µM)
MIC [3]: 4 µg/mL (≈ 4.33 µM)
MIC [4]: 4 µg/mL (≈ 4.33 µM)
IC50 [5]: 3460 nM
MIC [6]: 0.1 µg/mL (≈ 0.108 µM)
MIC [7]: 0.004 µg/mL (≈ 0.00433 µM)
MIC [8]: > 64 µg/mL
MIC [9]: 32 µg/mL (≈ 34.6 µM)
MIC [10]: > 64 µg/mL

CCCCCCCCCCCCCCCC(=O)N(C)[C@H](CO)C(=O)N[C@H](C)C(=O)NCC(=O)N(C)[C@@H]1C(=O)N[C@@H](C)C(=O)N[C@H](C(=O)NCC=O)Cc2ccc(O)c(c2)-c2cc1ccc2OCCN
IC50 [1]: 87 nM
MIC [2]: 2 µg/mL (≈ 2.07 µM)
MIC [3]: 32 µg/mL (≈ 33.2 µM)
MIC [4]: > 64 µg/mL
IC50 [5]: 332 nM
MIC [6]: 1 µg/mL (≈ 1.04 µM)
MIC [7]: 0.06 µg/mL (≈ 0.0622 µM)
MIC [8]: > 64 µg/mL
MIC [9]: > 64 µg/mL
MIC [10]: > 64 µg/mL

CCCCCCCCCCCCCCCC(=O)N(C)[C@H](CO)C(=O)N[C@H](C)C(=O)NCC(=O)N(C)[C@@H]1C(=O)N[C@@H](C)C(=O)N[C@H](C(=O)NCC=O)Cc2ccc(O)c(c2)-c2cc1ccc2OCCO
IC50 [1]: 9.31 nM
MIC [2]: 2 µg/mL (≈ 2.07 µM)
MIC [3]: 8 µg/mL (≈ 8.28 µM)
MIC [4]: 16 µg/mL (≈ 16.6 µM)
IC50 [5]: 63.1 nM
MIC [6]: 2 µg/mL (≈ 2.07 µM)
MIC [7]: 0.03 µg/mL (≈ 0.031 µM)
MIC [8]: > 64 µg/mL
MIC [9]: 64 µg/mL (≈ 66.2 µM)
MIC [10]: > 64 µg/mL

CCCCCCCCCCCCCCCC(=O)N(C)[C@H](CO)C(=O)N[C@H](C)C(=O)NCC(=O)N(C)[C@@H]1C(=O)N[C@@H](C)C(=O)N[C@H](C(=O)NCP(=O)(OCC)OCC)Cc2ccc(O)c(c2)-c2cc1ccc2O
IC50 [1]: > 19400 nM
MIC [2]: > 64 µg/mL
MIC [3]: > 64 µg/mL
MIC [4]: > 64 µg/mL
IC50 [5]: > 19400 nM
MIC [6]: 8 µg/mL (≈ 7.77 µM)
MIC [7]: 2 µg/mL (≈ 1.94 µM)
MIC [8]: > 64 µg/mL
MIC [9]: > 64 µg/mL
MIC [10]: > 64 µg/mL

CCCCCCCCCCCCCCCC(=O)N(C)[C@H](CO)C(=O)N[C@H](C)C(=O)NCC(=O)N(C)[C@@H]1C(=O)N[C@@H](C)C(=O)N[C@H](C(=O)NCP(=O)(Oc2ccccc2)Oc2ccccc2)Cc2ccc(O)c(c2)-c2cc1ccc2O
IC50 [1]: > 17800 nM
MIC [2]: > 64 µg/mL
MIC [3]: > 64 µg/mL
MIC [4]: > 64 µg/mL
IC50 [5]: > 17800 nM
MIC [6]: > 64 µg/mL
MIC [7]: 8 µg/mL (≈ 7.1 µM)
MIC [8]: > 64 µg/mL
MIC [9]: > 64 µg/mL
MIC [10]: > 64 µg/mL

CCCCCCCCCCCCCCCC(=O)N(C)[C@H](CO)C(=O)N[C@H](C)C(=O)NCC(=O)N(C)[C@@H]1C(=O)N[C@@H](C)C(=O)N[C@H](C(=O)NCC=O)Cc2ccc(O)c(c2)-c2cc1ccc2O
IC50 [1]: 16.3 nM
MIC [2]: 4 µg/mL (≈ 4.34 µM)
MIC [3]: 8 µg/mL (≈ 8.68 µM)
MIC [4]: > 64 µg/mL
IC50 [5]: 53.1 nM
MIC [6]: 2 µg/mL (≈ 2.17 µM)
MIC [7]: 0.06 µg/mL (≈ 0.0651 µM)
MIC [8]: > 64 µg/mL
MIC [9]: 16 µg/mL (≈ 17.4 µM)
MIC [10]: > 64 µg/mL

CCCCCCCCCCCCCCCC(=O)N(C)[C@H](CO)C(=O)N[C@H](C)C(=O)NCC(=O)N(C)[C@@H]1C(=O)N[C@@H](C)C(=O)N[C@H](C(=O)NCP(=O)(OC)OC)Cc2ccc(O)c(c2)-c2cc1ccc2O
IC50 [1]: 20000 nM
MIC [2]: 64 µg/mL (≈ 63.9 µM)
MIC [3]: > 64 µg/mL
MIC [4]: > 64 µg/mL
IC50 [5]: > 20000 nM
MIC [6]: 8 µg/mL (≈ 7.98 µM)
MIC [7]: 2 µg/mL (≈ 2 µM)
MIC [8]: > 64 µg/mL
MIC [9]: > 64 µg/mL
MIC [10]: > 64 µg/mL

CCCCCCCCCCCCCCCC(=O)N(C)[C@H](CO)C(=O)N[C@H](C)C(=O)NCC(=O)N(C)[C@@H]1C(=O)N[C@@H](C)C(=O)N[C@H](C(=O)NCP(=O)(O)O)Cc2ccc(O)c(c2)-c2cc1ccc2O
IC50 [1]: 842 nM
MIC [2]: 4 µg/mL (≈ 4.11 µM)
MIC [3]: > 64 µg/mL
MIC [4]: > 64 µg/mL
IC50 [5]: 16400 nM
MIC [6]: 8 µg/mL (≈ 8.21 µM)
MIC [7]: 0.1 µg/mL (≈ 0.103 µM)
MIC [8]: > 64 µg/mL
MIC [9]: 64 µg/mL (≈ 65.7 µM)
MIC [10]: > 64 µg/mL

CCCCCCCCCCCCCCCC(=O)N(C)[C@H](CO)C(=O)N[C@H](C)C(=O)NCC(=O)N(C)[C@@H]1C(=O)N[C@@H](C)C(=O)N[C@H](C(=O)O)Cc2ccc(O)c(c2)-c2cc1ccc2O [ARYLOMYCIN C16]
IC50 [1]: 70 nM
MIC [2]: 0.5 µg/mL (≈ 0.567 µM)
MIC [3]: 4 µg/mL (≈ 4.54 µM)
MIC [4]: 16 µg/mL (≈ 18.2 µM)
IC50 [5]: 1800 nM
MIC [6]: 0.25 µg/mL (≈ 0.284 µM)
MIC [7]: 0.02 µg/mL (≈ 0.0227 µM)
MIC [8]: > 64 µg/mL
MIC [9]: > 64 µg/mL
MIC [10]: > 64 µg/mL

From ChEMBL document CHEMBL2429855, “Efforts toward broadening the spectrum of arylomycin antibiotic activity” (Bioorg Med Chem Lett, 2013)
